The full list was thinned out, with hits kept by preference.
KDM4C inh = inhibitors of GASC-1 (KDM4C) histone demethylase, primary screen, biochemical, single concentration HTS | Lysine-specific demethylase 4C (Homo sapiens), Q9H3R0 | GST-KDM4C 2-372, H3K9me3 peptide, LANCE TR-FRET | inhibition, % at 12.5 µM | 96,000 compounds, 0.15% hits;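 active means mean replicate inhibition above about 25%, with at least 55% of replicates also reaching it, limit read from the data, passing the limit was not always enough; inconclusive means only one of those two conditions met; inactive means neither condition met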
Target sequence (Q9H3R0 2-372 limits assumed): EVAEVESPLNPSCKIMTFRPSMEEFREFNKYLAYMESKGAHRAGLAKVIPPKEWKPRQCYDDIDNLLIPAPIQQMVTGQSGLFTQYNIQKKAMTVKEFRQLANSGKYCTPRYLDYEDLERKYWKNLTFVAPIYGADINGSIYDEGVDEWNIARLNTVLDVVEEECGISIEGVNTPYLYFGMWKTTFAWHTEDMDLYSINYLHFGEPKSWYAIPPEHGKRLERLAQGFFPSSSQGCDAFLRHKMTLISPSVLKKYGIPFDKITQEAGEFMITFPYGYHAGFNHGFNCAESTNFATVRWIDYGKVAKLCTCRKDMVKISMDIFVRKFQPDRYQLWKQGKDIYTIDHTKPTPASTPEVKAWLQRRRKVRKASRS
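Assay system: GST-GASC-1 enzyme fragment 2-372 | Amount: 10 nM enzyme | Medium: HEPES buffer, pH 7.5, plus ascorbate | Reagent: H3K9me3 peptide substrate, Fe(II), 2-oxoglutarate | Doses: Single-point compound screen | Incubation: 30 min demethylation and 1 h detection at room temperature | Measured by: LANCE TR-FRET, excitation 340 nm, emissions 618 and 671 nm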
T cruzi growth-1 = T. cruzi intracellular proliferation inhibitors, primary screen, cell-based, beta-gal Tulahuen parasites, NIH3T3 host, luminescence; 77,000 compounds, 5.9% hits; T. cruzi beta-gal in NIH3T3, GalScreen luminescence, 90 h; AID 624255, 2012; inhibition, % at 8.34 µM;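 active means mean inhibition above about 93%, with at least 55% of replicates each passing it, limit read from the data, passing the limit was not always enough; inconclusive means only one of those two conditions holds; inactive means neither condition holds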
IDH1 mut inh = inhibitors of IDH1 R132H reductase, primary screen, biochemical, plate reader, single point | Isocitrate dehydrogenase [NADP] cytoplasmic (Homo sapiens), O75874 | diaphorase/resazurin fluorescence, 60 min | inhibition, % at 10 µM | 70,000 compounds, 0.18% hits | AID 624101, 2012; in the data active means inhibition above about 34%; inconclusive means no clear call, values can overlap the other calls; inactive means below about 11%;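 further: 0% = DMSO and 100% = no enzyme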
T cruzi growth-2 = T. cruzi intracellular proliferation inhibitors, confirmation, cell-based, NIH3T3 host, beta-gal parasite, luminescence, cherry-pick; shares compounds with T cruzi growth-1; T. cruzi beta-gal in NIH3T3, GalScreen luminescence, 90 h; inhibition, % at 8.35 µM; 5,600 compounds, 72% hits; AID 651739, 2012;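 active means mean replicate inhibition above about 95% and at least 55% of replicates individually reaching it, limit read from the data; inconclusive means only one of the two criteria is met; inactive means neither criterion is met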
T cruzi growth-3 = inhibitors of intracellular T. cruzi replication, confirmation, NIH3T3 host cells, beta-gal parasites, cherry-pick, set 2; shares compounds with T cruzi growth-1; T. cruzi beta-gal in NIH3T3, GalScreen luminescence, 90 h; inhibition, % at 2.09 µM; 5,600 compounds, 21% hits; AID 651740, 2012;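 active means mean inhibition above about 95%, with at least 55% of replicates also reaching it, limit read from the data; inconclusive means meets just one of the two conditions; inactive means meets neither condition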;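 further: plate controls were neutral control median for no effect and positive control median for full effect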
NIH3T3 tox = cytotoxicity in mouse NIH/3T3 fibroblasts, confirmation, cytotoxicity control for T. cruzi proliferation inhibitor project, cell-based, cherry-pick, single point. shares compounds with T cruzi growth-1. NIH/3T3 viability, CellTiter-Glo ATP luminescence, 90 h. cytotoxicity (signal decrease), % at 8.35 µM. 5,600 compounds, 14% hits. AID 651742, 2012;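 active means mean signal decrease across replicates above about 35% based on untreated-well scatter, with enough replicates individually passing, limit read from the data; inconclusive means no rule stated though some were filed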;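 further: 0% = median of neutral control wells and 100% = median of positive control wells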
NIH3T3 tox 2 = NIH/3T3 fibroblast cytotoxicity, confirmation, cytotoxicity control, cell-based, cherry-pick, single point, set 2; shares compounds with T cruzi growth-1; inhibition, % at 24.9 µM; NIH/3T3 viability, CellTiter-Glo ATP luminescence, 90 h; 5,600 compounds, 56% hits;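 active means mean loss of cell viability signal at or above a set limit, and enough replicates individually reaching it; inconclusive means meets only the mean limit or only the replicate share; inactive means meets neither condition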;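 further: 0% = median of neutral control wells and 100% = median of positive control wells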
* marks the source's active call; other numbers are inactive results.

Screening N#Cc1ccc(/C=N/NC(=O)CCCCCCC(=O)Nc2ccccc2O)cc1 returned IDH1 mut inh 0.0.
For COc1cccc(NC(=O)N(C)C[C@@H]2Oc3cc(/C=C/c4ccccc4)ccc3S(=O)(=O)N([C@H](C)CO)C[C@H]2C)c1 the results were KDM4C inh -0.8 and IDH1 mut inh 1.8.
`Cc1ccc(S(=O)(=O)c2nc(SCC(=O)c3ccc(Cl)cc3)sc2Cl)cc1` gave IDH1 mut inh 0.1.
`O=C(Nc1cc(F)ccc1F)N1CCCCN2[C@@H](CO)[C@@H](c3ccc(-c4cccnc4)cc3)[C@@H]2C1` gave KDM4C inh -0.1 and T cruzi growth-1 82.2.
CCN1[C@@H]2c3ccc(-c4ccccc4OC)c(=O)n3C[C@@H]2[C@@H](CO)[C@@H]1C(=O)Nc1nccs1 was read as KDM4C inh 0.9 and T cruzi growth-1 86.7.
COCC#Cc1ccc2c(c1)O[C@@H](CN(C)CC1CCCCC1)[C@@H](C)CN([C@@H](C)CO)S2(=O)=O was read as KDM4C inh -0.6, T cruzi growth-1 105.3*, IDH1 mut inh -1.9, T cruzi growth-2 101.9*, T cruzi growth-3 84.8, NIH3T3 tox 11.2 and NIH3T3 tox 2 40.2*.
For CC(C)NC(=O)N1[C@H](CO)[C@@H](c2ccc(-c3ccc(F)cc3)cc2)[C@@H]1C#N the results were KDM4C inh -0.8 and T cruzi growth-1 32.0.
Screening COc1ccc(-c2ccc([C@@H]3[C@H](C#N)N(C(=O)C4CC4)[C@H]3CO)cc2)cc1 returned KDM4C inh 0.9 and T cruzi growth-1 57.6.
Screening COc1cc(-c2c(C)cc(O)cc2O[C@@H]2O[C@H](CO)[C@@H](O)[C@H](O)[C@H]2O)oc(=O)c1 returned IDH1 mut inh -0.6.
Screening C[C@H](CO)N1C[C@H](C)[C@H](CN(C)C(=O)Nc2ccc(F)cc2)OCCCC[C@H](C)Oc2ccc(NC(=O)c3ccccc3)cc2C1=O returned KDM4C inh -1.9, T cruzi growth-1 inconclusive, IDH1 mut inh 0.4, T cruzi growth-2 106.7*, T cruzi growth-3 76.1, NIH3T3 tox -23.3 and NIH3T3 tox 2 1.7.
`CN(C)[C@@H]1C(=O)C(C(N)=O)C(=O)[C@@]2(O)C(=O)C3C(=O)c4c(O)ccc(Cl)c4[C@@H](O)[C@H]3C[C@@H]12` (some centres not stated) gave IDH1 mut inh 0.5.
Screening C=CCn1c2ccccc2c2nnc(SCc3ccccc3F)nc21 returned IDH1 mut inh 0.1.
Screening CCN1[C@H](C(=O)N(C)C)[C@@H](CO)[C@@H]2Cn3c(ccc(C4=CCCCC4)c3=O)[C@@H]21 returned KDM4C inh 2.5 and T cruzi growth-1 28.6.
COc1ccc(C#Cc2ccc3c(c2)O[C@@H](CN(C)C(=O)Nc2cccc(OC)c2)[C@H](C)CN([C@@H](C)CO)S3(=O)=O)cc1 was read as T cruzi growth-1 61.0.
`C[C@H]1CCCCO[C@H](CN(C)C(=O)Nc2ccc(C(F)(F)F)cc2)[C@@H](C)CN([C@@H](C)CO)C(=O)c2cc(NC(=O)Nc3ccc(F)cc3)ccc2O1` gave KDM4C inh -0.2, T cruzi growth-1 100.6 and IDH1 mut inh 0.1.
`C[C@H](CO)N1C[C@H](C)[C@H](CN(C)Cc2ccccc2)OCCCC[C@H](C)Oc2ccc(NS(=O)(=O)c3ccc(F)cc3)cc2C1=O` gave KDM4C inh 59.3*, T cruzi growth-1 inconclusive, T cruzi growth-2 112.9*, T cruzi growth-3 78.1, NIH3T3 tox 11.3 and NIH3T3 tox 2 91.7*.
N#C[C@@H]1[C@@H](c2ccc(C#Cc3ccc(F)cc3)cc2)[C@H](CO)N1C(=O)C1CCC1 was read as KDM4C inh -1.9 and T cruzi growth-1 87.1.
For O=C(CCCCCC(=O)N/N=C/c1cccnc1)NO the results were IDH1 mut inh -0.1.
`O=C(C[C@@H]1CC[C@@H]2[C@H](COC[C@@H](O)CN2Cc2ccccc2)O1)N[C@@H]1CCN(Cc2ccccc2)C1` gave KDM4C inh -0.9, T cruzi growth-1 inconclusive, T cruzi growth-2 inconclusive, T cruzi growth-3 79.6, NIH3T3 tox -23.3 and NIH3T3 tox 2 4.2.
`C[C@H](CO)N1C[C@H](C)[C@H](CN(C)C(=O)Nc2ccc(F)cc2)Oc2ncc(C#Cc3ccccc3)cc2C1=O` gave KDM4C inh -3.3, T cruzi growth-1 109.8*, T cruzi growth-2 80.2, T cruzi growth-3 30.7, NIH3T3 tox 57.0* and NIH3T3 tox 2 102.9*.
Screening COc1ccc(NC(=O)N2CCCCN3[C@@H](CO)[C@H](c4ccc(C5=CCCCC5)cc4)[C@@H]3C2)cc1 returned KDM4C inh 1.2 and T cruzi growth-1 78.3.
`N#C[C@H]1N[C@H](CO)[C@H]1c1ccc(C#CC2CCCC2)cc1` gave KDM4C inh 3.6, T cruzi growth-1 100.6*, T cruzi growth-2 98.6*, T cruzi growth-3 68.3, NIH3T3 tox 4.8 and NIH3T3 tox 2 26.6*.
`C[C@H](CO)N1C[C@H](C)[C@H](CN(C)S(=O)(=O)c2ccc(F)cc2)Oc2cc(C#Cc3ccc(F)cc3)ccc2S1(=O)=O` gave KDM4C inh -0.9, T cruzi growth-1 110.9*, T cruzi growth-2 99.7*, T cruzi growth-3 106.5*, NIH3T3 tox 4.9 and NIH3T3 tox 2 16.6.
Screening O=C(NO)c1ccc(C(=O)N/N=C/c2cc(O)ccc2[N+](=O)[O-])cc1 returned IDH1 mut inh -0.2.
COc1ccc(S(=O)(=O)N(C)CC(=O)Nc2ccc(I)cc2)cc1C was read as IDH1 mut inh -0.2.
O=S(=O)(NCCOc1ccccc1)c1cccc2cccc(Cl)c12 was read as IDH1 mut inh 0.1.
Screening COc1ccc(NC(=C(C#N)C#N)C(F)(F)C(F)(F)F)cc1 returned IDH1 mut inh 0.9.

Source: PubChem BioAssay
